Assay results as given in ChEMBL document CHEMBL2163280 (J Med Chem, 2012).
The source made the active and inactive calls. The rule behind the calls is not given here.

Legend:
[1] = target: Neuronal acetylcholine receptor; alpha4/beta2 (Rattus norvegicus, UniProt P09483+P12390); test: Displacement of [3H]epibatidine from rat alpha4beta2 nACHR; type: protein-complex assay
[2] = target: Acetylcholine receptor; alpha1/beta1/delta/gamma (Homo sapiens) (UniProt P02708+P07510+P11230+Q07001); test: Agonist activity at alpha1betagammadelta nACHR in human TE671/RD cells by 86Rb+ efflux assay; type: functional, cell-based
[3] = target: Neuronal acetylcholine receptor subunit alpha-7 (Rattus norvegicus, UniProt Q05941); test: Binding affinity to rat alpha7 nACHR […]
Sequence of Neuronal acetylcholine receptor subunit alpha-7 (Q05941 whole entry): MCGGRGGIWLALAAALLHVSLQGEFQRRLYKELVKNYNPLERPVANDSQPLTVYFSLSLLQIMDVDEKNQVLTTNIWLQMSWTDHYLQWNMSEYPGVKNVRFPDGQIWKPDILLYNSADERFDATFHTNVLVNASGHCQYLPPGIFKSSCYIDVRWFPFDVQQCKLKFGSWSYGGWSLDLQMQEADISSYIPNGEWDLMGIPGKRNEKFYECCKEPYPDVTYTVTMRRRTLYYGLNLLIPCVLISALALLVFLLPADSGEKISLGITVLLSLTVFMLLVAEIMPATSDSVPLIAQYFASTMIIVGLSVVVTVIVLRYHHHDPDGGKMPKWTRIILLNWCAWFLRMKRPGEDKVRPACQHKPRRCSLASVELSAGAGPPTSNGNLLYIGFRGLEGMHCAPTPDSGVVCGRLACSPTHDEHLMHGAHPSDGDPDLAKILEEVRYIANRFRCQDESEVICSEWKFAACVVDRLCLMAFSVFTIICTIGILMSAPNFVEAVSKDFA

[4] = target: Neuronal acetylcholine receptor; alpha3/beta4 (Rattus norvegicus, UniProt P04757+P12392); test: Displacement of [3H]epibatidine from rat alpha3beta4 nACHR; type: protein-complex assay
Sequence of Neuronal acetylcholine receptor; alpha3/beta4 (P04757 whole entry): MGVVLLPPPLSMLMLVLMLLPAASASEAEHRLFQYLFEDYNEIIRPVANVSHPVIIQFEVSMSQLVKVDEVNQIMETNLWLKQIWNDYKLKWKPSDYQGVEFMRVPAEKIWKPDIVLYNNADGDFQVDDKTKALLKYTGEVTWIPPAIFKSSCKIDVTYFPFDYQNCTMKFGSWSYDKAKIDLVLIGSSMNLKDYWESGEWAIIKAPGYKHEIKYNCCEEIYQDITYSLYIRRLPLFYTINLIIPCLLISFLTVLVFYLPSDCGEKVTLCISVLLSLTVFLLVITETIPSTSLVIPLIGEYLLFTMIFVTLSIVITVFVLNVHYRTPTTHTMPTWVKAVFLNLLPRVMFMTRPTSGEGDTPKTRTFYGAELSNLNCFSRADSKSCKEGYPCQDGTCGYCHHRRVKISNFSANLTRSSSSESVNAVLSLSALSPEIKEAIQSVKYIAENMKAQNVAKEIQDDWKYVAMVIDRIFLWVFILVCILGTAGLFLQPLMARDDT
Sequence of Neuronal acetylcholine receptor; alpha3/beta4 (P12392 whole entry): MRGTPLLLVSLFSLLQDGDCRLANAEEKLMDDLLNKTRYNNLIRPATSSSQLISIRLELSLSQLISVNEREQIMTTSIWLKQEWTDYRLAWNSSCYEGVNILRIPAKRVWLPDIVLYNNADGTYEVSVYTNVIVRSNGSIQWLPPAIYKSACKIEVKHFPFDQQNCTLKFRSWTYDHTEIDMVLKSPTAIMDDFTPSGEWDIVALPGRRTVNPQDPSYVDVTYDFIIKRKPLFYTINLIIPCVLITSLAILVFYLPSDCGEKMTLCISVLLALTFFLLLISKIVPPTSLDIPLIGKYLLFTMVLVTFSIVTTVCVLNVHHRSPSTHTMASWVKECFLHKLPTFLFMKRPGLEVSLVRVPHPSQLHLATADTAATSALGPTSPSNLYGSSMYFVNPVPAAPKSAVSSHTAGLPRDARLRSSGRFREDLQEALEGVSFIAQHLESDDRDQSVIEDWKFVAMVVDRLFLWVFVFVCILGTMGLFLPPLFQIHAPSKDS

[5] = target: Neuronal acetylcholine receptor; alpha4/beta4 (Rattus norvegicus, UniProt P09483+P12392); test: Displacement of [3H]epibatidine from rat alpha4beta4 nACHR; type: protein-complex assay
Sequence of Neuronal acetylcholine receptor; alpha4/beta4 (P09483 whole entry): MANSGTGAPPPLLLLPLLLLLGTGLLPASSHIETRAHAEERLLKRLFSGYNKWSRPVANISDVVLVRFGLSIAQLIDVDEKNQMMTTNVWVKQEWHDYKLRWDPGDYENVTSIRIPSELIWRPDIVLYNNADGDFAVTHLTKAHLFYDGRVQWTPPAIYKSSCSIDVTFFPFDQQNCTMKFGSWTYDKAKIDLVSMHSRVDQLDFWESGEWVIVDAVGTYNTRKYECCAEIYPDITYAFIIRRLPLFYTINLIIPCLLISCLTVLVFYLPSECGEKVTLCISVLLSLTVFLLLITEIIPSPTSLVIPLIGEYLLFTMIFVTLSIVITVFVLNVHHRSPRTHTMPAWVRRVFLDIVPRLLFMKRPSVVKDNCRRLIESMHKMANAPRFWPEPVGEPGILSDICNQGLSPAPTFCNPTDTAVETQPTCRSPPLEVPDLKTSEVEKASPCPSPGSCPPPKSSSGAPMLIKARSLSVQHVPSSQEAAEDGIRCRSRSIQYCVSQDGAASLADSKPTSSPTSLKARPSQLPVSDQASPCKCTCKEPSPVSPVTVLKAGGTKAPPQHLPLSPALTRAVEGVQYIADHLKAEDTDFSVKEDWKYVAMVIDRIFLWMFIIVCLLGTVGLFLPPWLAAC
Sequence of Neuronal acetylcholine receptor; alpha4/beta4 (P12392 whole entry): as the sequence (P12392 whole entry) above

[6] = target: Neuronal acetylcholine receptors; alpha-3/beta-4, alpha-5, beta-2 (Homo sapiens) (UniProt P17787+P30926+P32297+P30532); test: Agonist activity at alpha3beta4alpha5beta2 nACHR in human SH-SY5Y cells at 10 uM by 86Rb+ efflux assay; type: functional, cell-based
Sequence of Neuronal acetylcholine receptors; alpha-3/beta-4, alpha-5, beta-2 (Homo sapiens) (P17787 whole entry, looked up): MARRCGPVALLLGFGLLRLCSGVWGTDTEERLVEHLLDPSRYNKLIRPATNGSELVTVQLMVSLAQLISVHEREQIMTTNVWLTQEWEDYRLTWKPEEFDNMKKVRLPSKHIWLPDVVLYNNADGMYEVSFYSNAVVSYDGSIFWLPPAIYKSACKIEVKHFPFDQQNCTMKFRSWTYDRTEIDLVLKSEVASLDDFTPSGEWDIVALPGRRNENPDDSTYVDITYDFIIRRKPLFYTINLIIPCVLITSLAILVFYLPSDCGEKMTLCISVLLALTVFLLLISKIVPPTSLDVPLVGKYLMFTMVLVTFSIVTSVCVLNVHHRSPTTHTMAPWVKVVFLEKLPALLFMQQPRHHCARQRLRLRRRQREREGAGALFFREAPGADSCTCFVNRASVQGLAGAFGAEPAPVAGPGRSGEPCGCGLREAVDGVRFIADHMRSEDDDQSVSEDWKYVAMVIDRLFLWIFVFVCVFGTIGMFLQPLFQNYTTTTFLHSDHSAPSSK
Sequence of Neuronal acetylcholine receptors; alpha-3/beta-4, alpha-5, beta-2 (Homo sapiens) (P30532 whole entry, looked up): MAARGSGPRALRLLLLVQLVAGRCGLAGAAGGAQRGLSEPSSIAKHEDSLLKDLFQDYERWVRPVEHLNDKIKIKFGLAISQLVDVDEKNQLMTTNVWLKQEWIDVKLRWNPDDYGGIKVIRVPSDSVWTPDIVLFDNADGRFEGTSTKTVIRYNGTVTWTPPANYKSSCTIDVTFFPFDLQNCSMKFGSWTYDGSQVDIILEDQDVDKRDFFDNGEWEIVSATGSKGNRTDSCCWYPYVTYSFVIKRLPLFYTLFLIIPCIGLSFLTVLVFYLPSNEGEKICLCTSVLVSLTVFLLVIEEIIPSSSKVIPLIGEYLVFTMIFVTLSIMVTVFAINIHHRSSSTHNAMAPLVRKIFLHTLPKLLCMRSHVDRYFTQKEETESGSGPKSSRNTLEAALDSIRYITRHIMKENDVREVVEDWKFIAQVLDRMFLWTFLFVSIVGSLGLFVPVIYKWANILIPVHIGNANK
Sequence of Neuronal acetylcholine receptors; alpha-3/beta-4, alpha-5, beta-2 (Homo sapiens) (P30926 whole entry, looked up): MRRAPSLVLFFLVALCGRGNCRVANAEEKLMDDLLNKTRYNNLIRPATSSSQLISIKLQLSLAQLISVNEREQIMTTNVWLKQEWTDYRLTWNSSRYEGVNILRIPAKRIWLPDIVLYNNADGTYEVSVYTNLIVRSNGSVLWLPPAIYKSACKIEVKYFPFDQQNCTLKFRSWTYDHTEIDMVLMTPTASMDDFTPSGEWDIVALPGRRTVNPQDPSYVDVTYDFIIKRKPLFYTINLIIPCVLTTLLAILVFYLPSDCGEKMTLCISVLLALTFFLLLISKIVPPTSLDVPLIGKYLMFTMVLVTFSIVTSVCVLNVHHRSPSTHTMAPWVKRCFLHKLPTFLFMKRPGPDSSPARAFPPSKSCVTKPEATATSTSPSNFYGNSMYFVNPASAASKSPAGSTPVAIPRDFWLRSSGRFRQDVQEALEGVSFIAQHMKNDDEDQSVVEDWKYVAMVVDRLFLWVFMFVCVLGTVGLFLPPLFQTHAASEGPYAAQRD
Sequence of Neuronal acetylcholine receptors; alpha-3/beta-4, alpha-5, beta-2 (Homo sapiens) (P32297 whole entry, looked up): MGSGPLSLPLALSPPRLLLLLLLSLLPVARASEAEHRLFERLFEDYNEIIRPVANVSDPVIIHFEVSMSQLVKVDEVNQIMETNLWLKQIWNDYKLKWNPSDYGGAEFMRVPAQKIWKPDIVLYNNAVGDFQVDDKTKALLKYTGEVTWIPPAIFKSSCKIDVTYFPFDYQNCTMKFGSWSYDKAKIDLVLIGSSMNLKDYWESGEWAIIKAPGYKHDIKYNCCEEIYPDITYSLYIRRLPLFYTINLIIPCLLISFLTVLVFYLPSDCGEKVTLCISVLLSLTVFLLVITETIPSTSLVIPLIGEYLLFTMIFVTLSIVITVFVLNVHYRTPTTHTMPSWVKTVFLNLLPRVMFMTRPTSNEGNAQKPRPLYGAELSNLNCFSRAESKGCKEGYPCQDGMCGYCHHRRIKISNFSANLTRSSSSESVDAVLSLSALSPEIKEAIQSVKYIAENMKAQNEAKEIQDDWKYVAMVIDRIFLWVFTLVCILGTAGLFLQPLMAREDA

Mus musculus [7] = test: Antidepressant activity in BALB/cJ mouse assessed as reduction in immobility at 20 mg/kg, po measured after 30 mins post drug administration by forced swim test; type: functional, organism-based; set-up: dose 20 mg/kg
Method in brief: (§1)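 Male BALB/cJ mice, 8–10 weeks old, housed four per cage at 22±2 °C on a 12 h light–dark cycle. Drug was dissolved in injectable water and given ip or by oral gavage at 10 mL/kg. After 30 min, each mouse was placed in a glass cylinder of water (23±1 °C, 12 cm deep), and time floating immobile was scored over 6 min. n = 9–10/group; ANOVA, then Fisher's PLSD against vehicle.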

Mus musculus [8] = test: Antidepressant activity in BALB/cJ mouse assessed as reduction in immobility at 10 mg/kg, ip measured after 30 mins post drug administration by forced swim test; type: functional, organism-based; set-up: dose 10 mg/kg; method in brief: as §1

Sequence of Neuronal acetylcholine receptor; alpha4/beta2 (P09483 whole entry): as the sequence (P09483 whole entry) above
Sequence of Neuronal acetylcholine receptor; alpha4/beta2 (P12390 whole entry): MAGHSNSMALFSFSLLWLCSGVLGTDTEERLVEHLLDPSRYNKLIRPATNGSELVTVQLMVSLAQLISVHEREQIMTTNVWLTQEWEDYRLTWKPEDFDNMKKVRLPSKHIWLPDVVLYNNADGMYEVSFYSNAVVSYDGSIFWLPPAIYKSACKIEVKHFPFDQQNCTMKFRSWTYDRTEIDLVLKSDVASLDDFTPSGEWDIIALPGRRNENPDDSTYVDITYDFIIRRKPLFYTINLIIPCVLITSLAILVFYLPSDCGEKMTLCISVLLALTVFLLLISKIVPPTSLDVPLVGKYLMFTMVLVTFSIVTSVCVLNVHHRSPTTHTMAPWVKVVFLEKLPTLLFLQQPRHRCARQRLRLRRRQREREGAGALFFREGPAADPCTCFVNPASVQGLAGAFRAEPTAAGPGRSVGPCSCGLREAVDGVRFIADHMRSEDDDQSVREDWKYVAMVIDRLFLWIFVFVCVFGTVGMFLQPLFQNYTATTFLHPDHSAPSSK

Cc1cc(OC[C@@H]2CCCN2)on1
Activity [2]: inactive

c1ccc(NCc2cc(OC[C@@H]3CCN3)on2)cc1
Activity [2]: inactive

c1cnc2cc3c(cc2n1)[C@@H]1CNC[C@H]3C1 [VARENICLINE]
Ki [3]: 125 nM | Ki [4]: 86 nM | Ki [5]: 110 nM | Activity [2]: inactive | Efficacy [6]: 110%

FCc1cc(OC[C@@H]2CCN2)on1
Activity [2]: inactive

OCc1cc(OC[C@@H]2CCN2)on1
Activity [2]: inactive

OCc1cc(OC[C@@H]2CCN2)no1
Activity [2]: inactive

Fc1ccc(NCc2cc(OC[C@@H]3CCN3)on2)cc1
Activity [2]: inactive

c1ccc(OCc2cc(OC[C@@H]3CCCN3)on2)cc1
Activity [2]: inactive

Cc1cc([C@@H]2CCCN2C)on1 [ABT-418]
Ki [1]: 7.4 nM

CN[C@H]1CC[C@@H](c2ccc(Cl)c(Cl)c2)c2ccccc21
Activity (Mus musculus [7]): Active | Activity (Mus musculus [8]): Active
